Data on 75 sequences can be found in the array DNA melting data of Ke et al. (doi:10.1101/2024.01.08.574731).

Series [1] is described as follows: melting temperature; fluorescence melt of hairpins on a sequencing array, two-state fit, raised by 9.35 °C to match UV melts. The following applies: sodium 0.088 M. The method, boiled down: (§1)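 Melting temperature and folding enthalpy were obtained by bootstrapped two-state fitting. Fits used Cy3 fluorescence of library hairpins with annealed Cy3 and quencher oligos on a sequenced MiSeq flow cell, imaged in 50 mM Na-HEPES pH 8.0, 25 mM NaCl in 2.5 °C steps up to 60 °C and normalised to pre-quench Cy3 and control constructs. Four replicates were combined by inverse-variance weighting, and fitted temperatures were raised by 9.35 °C to match UV melts.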

Series [2] can be described thus: folding enthalpy; higher = less favourable; fluorescence melt of hairpins on a sequencing array, two-state fit. The following applies: sodium 0.088 M. In a few lines:
as §1

On to GCGCCCGGAAACGAGCGC ((((.((....)).)))), for which the Tm in series [1] amounted to 60 °C. Further, the folding enthalpy in series [2] is -38.9 kcal/mol.
The like results for GCGCCCGGAAACGGGCAC (.(((((....))))).) were, in that order, 55.4 °C and -9.09 kcal/mol.
Turning to GCGCCGACGAAAGTCCGC (((..(((....)))))), the Tm in series [1] turned out to be 50 °C. Also, the folding enthalpy in series [2] was -19.8 kcal/mol.
As to GCGCCGCGAAAGCCTCGC (((..((....))..))), in series [1], the Tm was 44.4 °C. Besides, the folding enthalpy in series [2] is -19.3 kcal/mol.
Turning to GCGCCGCGAAAGCGTTGC ((..(((....)))..)), the Tm in series [1] stood at 47.6 °C. Moreover, in series [2], the folding enthalpy was -15.3 kcal/mol.
For the sequence GCGCCGCGAAAGCTGTGC ((.(.((....)).).)), in series [1], the Tm stood at 53.9 °C. Also, in series [2], the folding enthalpy was -20.4 kcal/mol.
The like results for GCGCCGGGAAACCGGTGC ((.((((....)))).)) were, in that order, 69 °C and -31.5 kcal/mol.
Regarding GCGCCTGGAAACAGGCAC (.(((((....))))).), the Tm in series [1] amounted to 47.9 °C. Further, the folding enthalpy in series [2] was -11.9 kcal/mol.
The like results for GCGCGACGAAAGTCCCGC (((.(((....))).))) were, in that order, 57.5 °C and -42.8 kcal/mol.
The like results for GCGCGACGAAAGTCCGC (((.(((....)))))) were, in that order, 66.8 °C and -29 kcal/mol.
For GCGCGAGGAAACCCGCAC (.(((.(....).))).), the Tm in series [1] was found to be 38.1 °C. For the same sequence, in series [2], the folding enthalpy was -16.8 kcal/mol.
GCGCGATCGAAAGATCGC (((..(((....)))))): the Tm in series [1] turned out to be 60.6 °C. Moreover, in series [2], the folding enthalpy is -6.32 kcal/mol.
On the same counts, the results for GCGCGCGAAAGCGATCGC ((((((....)))..))) are 52.8 °C and -18.5 kcal/mol.
For GCGCGCGAAAGCGTCCGC ((((((....)))..))), the Tm in series [1] came out at 53 °C. Besides, the folding enthalpy in series [2] is -14.9 kcal/mol.
On the same counts, the results for GCGCGCTCGAAAGAGCGC (((..(((....)))))) are 66.8 °C and -6.02 kcal/mol.
Take GCGCGGCGAAAGCCCAGC ((..(((....)))..)): the Tm in series [1] stood at 57.5 °C. Moreover, the folding enthalpy in series [2] is -16 kcal/mol.
On the same counts, the results for GCGCGGCGAAAGCTGTGC ((.(.((....)).).)) are 65.2 °C and -32.2 kcal/mol.
Consider GCGCGTCGAAAGACCCGC (((.(((....))).))), for which, in series [1], the Tm was determined as 55.8 °C. The folding enthalpy in series [2] is -37.3 kcal/mol.
The like results for GCGCGTGGAAACACACGC (((.(((....))).))) were, in that order, 57.4 °C and -34.1 kcal/mol.
Take GCGCGTGGAAACACGTGC ((.((((....)))).)): in series [1], the Tm was found to be 64.1 °C. Also, the folding enthalpy in series [2] was -52.1 kcal/mol.
Regarding GCGCTAGGAAACTAACGC (((.(((....))).))), the Tm in series [1] was 45.5 °C. Also, the folding enthalpy in series [2] was -29.9 kcal/mol.
The like results for GCGCTATCGAAAGATCGC (((..(((....)))))) were, in that order, 44.2 °C and -25.6 kcal/mol.
On the same counts, the results for GCGCTCGAAAGAGACGC ((((((....))).))) are 58 °C and -28.6 kcal/mol.
Turning to GCGCTCGAAAGAGATCGC ((((((....)))..))), the Tm in series [1] stood at 45.8 °C. Further, the folding enthalpy in series [2] is -24.7 kcal/mol.
Take GCGCTCGAAAGAGGACGC ((((((....)))..))): in series [1], the Tm was 50 °C. In addition, the folding enthalpy in series [2] was -23.7 kcal/mol.
The like results for GCGCTCGAAAGAGTCCGC ((((((....)))..))) were, in that order, 42.8 °C and -24.3 kcal/mol.
As to GCGCTGCGAAAGCAATGC ((..(((....)))..)), in series [1], the Tm worked out at 47.8 °C. Besides, the folding enthalpy in series [2] was -18 kcal/mol.
For the sequence GCGCTGCGAAAGCATAGC ((..(((....)))..)), the Tm in series [1] amounted to 52.7 °C. In series [2], the folding enthalpy was -22.7 kcal/mol.
On the same counts, the results for GCGCTGCGAAAGCATGGC ((..(((....)))..)) are 43.6 °C and -19.4 kcal/mol.
On the same counts, the results for GCGCTGCGAAAGCATTGC ((..(((....)))..)) are 41.1 °C and -17.2 kcal/mol.
The like results for GCGCTGCGAAAGCCTCGC (((..((....))..))) were, in that order, 47.6 °C and -22 kcal/mol.
Regarding GCGCTGCGAAAGCGGAGC ((.(.((....)).).)), the Tm in series [1] amounted to 63.3 °C. In addition, the folding enthalpy in series [2] is -21.4 kcal/mol.
Turning to GCGCTGCGAAAGCTGAGC ((.(.((....)).).)), the Tm in series [1] worked out at 57.6 °C. Besides, the folding enthalpy in series [2] is -21.2 kcal/mol.
The like results for GCGCTGCGAAAGCTTCGC (((..((....))..))) were, in that order, 54.9 °C and -20.6 kcal/mol.
With GCGCTGTCGAAAGACCGC (((..(((....)))))), the Tm in series [1] came out at 52.3 °C. In series [2], the folding enthalpy was -22.8 kcal/mol.
As to GCGCTTCGAAAGAACGC (((.(((....)))))), the Tm in series [1] was 53.1 °C. In addition, the folding enthalpy in series [2] was -32.9 kcal/mol.
On the same counts, the results for GCGGAAAACCGC ((((....)))) are 49.8 °C and -16.3 kcal/mol.
Turning to GCGGAAGAAATTCCGC ((((((....)))))), the Tm in series [1] was found to be 61.8 °C. Further, the folding enthalpy in series [2] is -34.9 kcal/mol.
Consider GCGGAAGCCCGC ((((....)))), for which the Tm in series [1] was found to be 57.3 °C. Moreover, the folding enthalpy in series [2] is -14 kcal/mol.
The like results for GCGGAAGGAAACTTTCGC (((.(((....))).))) were, in that order, 53 °C and -36.1 kcal/mol.
The like results for GCGGAATGCCGC ((((....)))) were, in that order, 53 °C and -24.3 kcal/mol.
As to GCGGACATCCGC ((((....)))), in series [1], the Tm turned out to be 56.5 °C. The folding enthalpy in series [2] was -22.5 kcal/mol.
On to GCGGACCCGAAAGGGCGC (((..(((....)))))), for which the Tm in series [1] turned out to be 59.5 °C. Besides, in series [2], the folding enthalpy is -18 kcal/mol.
On the same counts, the results for GCGGACGAAAGTCGACGC ((((((....)))..))) are 54.8 °C and -27.3 kcal/mol.
Regarding GCGGACGCGAAAGCGCGC (((..(((....)))))), in series [1], the Tm came to 62 °C. Besides, the folding enthalpy in series [2] was -17.1 kcal/mol.
For the sequence GCGGACGGAAACGTTCGC (((.(((....))).))), in series [1], the Tm turned out to be 64.2 °C. In series [2], the folding enthalpy is -44.9 kcal/mol.
Turning to GCGGACTCGAAAGAGCGC (((..(((....)))))), the Tm in series [1] came out at 51 °C. Besides, the folding enthalpy in series [2] is -22.9 kcal/mol.
The like results for GCGGACTGCCGC ((((....)))) were, in that order, 54.5 °C and -24.5 kcal/mol.
As to GCGGAGAACCGC ((((....)))), the Tm in series [1] worked out at 51.1 °C. Also, in series [2], the folding enthalpy is -22.7 kcal/mol.
In the case of GCGGAGACCGC ((((...)))), the Tm in series [1] is 53.2 °C. Also, the folding enthalpy in series [2] is -24.4 kcal/mol.
The like results for GCGGAGCGAAAGCCCGGC ((.(.((....)).).)) were, in that order, 53.5 °C and -10.5 kcal/mol.
Turning to GCGGAGCGAAAGCTCGGC ((.((((....)))).)), the Tm in series [1] was determined as 65.1 °C. Besides, in series [2], the folding enthalpy is -17.8 kcal/mol.
The like results for GCGGAGCGAAAGCTGTGC ((..(((....)))..)) were, in that order, 51 °C and -14.2 kcal/mol.
The like results for GCGGAGGCCCGC ((((....)))) were, in that order, 53.8 °C and -17.4 kcal/mol.
The like results for GCGGAGGGAAACCCCCAC (.((.((....)).)).) were, in that order, 22.4 °C and -7.96 kcal/mol.
As for GCGGAGGGAAACCTCCAC (.(((((....))))).), the Tm in series [1] was 45.7 °C. Further, the folding enthalpy in series [2] is -15.4 kcal/mol.
The like results for GCGGAGGGAAACCTCTGC ((.((((....)))).)) were, in that order, 58.2 °C and -40.3 kcal/mol.
Take GCGGATATCCGC ((((....)))): the Tm in series [1] stood at 56.7 °C. Moreover, the folding enthalpy in series [2] is -33.9 kcal/mol.
Regarding GCGGCAAACCGC ((((....)))), the Tm in series [1] turned out to be 55.8 °C. Besides, the folding enthalpy in series [2] was -27.8 kcal/mol.
On the same counts, the results for GCGGCAACGAAAGTTCGC (((..(((....)))))) are 45.1 °C and -21.3 kcal/mol.
On the same counts, the results for GCGGCACACCGC ((((....)))) are 57.5 °C and -25.5 kcal/mol.
On the same counts, the results for GCGGCAGCCGC ((((...)))) are 61.7 °C and -10.9 kcal/mol.
With GCGGCATACCGC ((((....)))), in series [1], the Tm was 58.3 °C. Further, the folding enthalpy in series [2] was -32 kcal/mol.
With GCGGCATCCCGC ((((....)))), in series [1], the Tm is 56.4 °C. In series [2], the folding enthalpy is -20.7 kcal/mol.
The like results for GCGGCCCGCCGC ((((....)))) were, in that order, 68.7 °C and -16.9 kcal/mol.
Regarding GCGGCCGAAAGGCGTCGC ((((((....)))..))), the Tm in series [1] amounted to 59.3 °C. The folding enthalpy in series [2] was -17.4 kcal/mol.
The like results for GCGGCCGAAAGGCTACGC ((((((....)))..))) were, in that order, 61.1 °C and -19.6 kcal/mol.
Consider GCGGCCGAAAGGCTCCGC ((((((....)))..))), for which, in series [1], the Tm came out at 53.8 °C. In addition, the folding enthalpy in series [2] is -16.8 kcal/mol.
The like results for GCGGCCGCCCGC ((((....)))) were, in that order, 63.2 °C and -17.1 kcal/mol.
For the sequence GCGGCGCGAAAGCACTGC ((.(.((....)).).)), the Tm in series [1] stood at 54.6 °C. Moreover, the folding enthalpy in series [2] was -29 kcal/mol.
On the same counts, the results for GCGGCGCGAAAGCAGCGC (((..((....))..))) are 68.1 °C and -27.4 kcal/mol.
With GCGGCGCGAAAGCATCGC (((..((....))..))), the Tm in series [1] came out at 61.4 °C. The folding enthalpy in series [2] was -22.6 kcal/mol.
As for GCGGCGCGAAAGCCCAGC ((.(.((....)).).)), the Tm in series [1] turned out to be 53 °C. Moreover, the folding enthalpy in series [2] was -15.3 kcal/mol.
On the same counts, the results for GCGGCGCGAAAGCGTGGC ((..(((....)))..)) are 62 °C and -20.7 kcal/mol.
For the sequence GCGGCGCGAAAGCTACGC (((..((....))..))), the Tm in series [1] amounted to 61.8 °C. Further, in series [2], the folding enthalpy was -28.9 kcal/mol.
